This is an account of results in ChEMBL document CHEMBL4321820, “Identification and Optimization of Mechanism-Based Fluoroallylamine Inhibitors of Lysyl Oxidase-like 2/3” (J Med Chem, 2019).

The target of series [1] is T1, Amine oxidase [copper-containing] 3 (Homo sapiens, UniProt Q16853).
T1 sequence (Q16853 whole entry): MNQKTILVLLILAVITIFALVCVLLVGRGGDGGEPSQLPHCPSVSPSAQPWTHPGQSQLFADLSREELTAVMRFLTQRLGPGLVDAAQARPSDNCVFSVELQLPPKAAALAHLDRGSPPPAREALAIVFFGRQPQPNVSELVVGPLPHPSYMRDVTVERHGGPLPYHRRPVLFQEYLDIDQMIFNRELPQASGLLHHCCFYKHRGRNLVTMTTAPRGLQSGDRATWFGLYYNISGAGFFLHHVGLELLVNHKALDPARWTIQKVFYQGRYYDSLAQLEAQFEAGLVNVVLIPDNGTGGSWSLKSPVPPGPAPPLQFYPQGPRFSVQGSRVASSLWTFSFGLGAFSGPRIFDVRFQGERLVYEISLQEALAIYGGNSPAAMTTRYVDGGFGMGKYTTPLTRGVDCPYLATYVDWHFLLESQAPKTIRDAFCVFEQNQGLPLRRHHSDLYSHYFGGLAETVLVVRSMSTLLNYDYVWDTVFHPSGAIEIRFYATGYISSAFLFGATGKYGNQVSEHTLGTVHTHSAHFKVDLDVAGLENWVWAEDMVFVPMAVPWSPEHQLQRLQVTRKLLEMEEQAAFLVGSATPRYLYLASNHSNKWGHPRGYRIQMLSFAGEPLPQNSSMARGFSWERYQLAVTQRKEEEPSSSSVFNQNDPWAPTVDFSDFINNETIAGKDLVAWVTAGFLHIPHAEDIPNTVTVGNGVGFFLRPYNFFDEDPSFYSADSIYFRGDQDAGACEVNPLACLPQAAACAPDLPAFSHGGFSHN
Nature of the series: Substrate activity at recombinant human SSAO assessed as compound oxidation by measuring oxidative turnover at 30 uM measured for 40 mins by horseradish peroxidase-coupled amplex red reagent-based fluorometric assay relative to DMSO. In kind it is ADME. Put shortly: (§1)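 Compound oxidation measured without substrate by peroxidase-coupled fluorometric read-out of resorufin formation over 40 min at 37 °C in HEPES buffer. Amplex Red 20 µM, HRP 4 U/ml, test compound at final 30 µM. Enzyme source was human recombinant SSAO or AOC4 from diluted dog serum. Benzylamine at 600 µM served as positive control. Signal is expressed relative to DMSO-only background, so a value near 1 means no turnover.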

The next series addresses T2, Lysyl oxidase homolog 2 (Homo sapiens, UniProt Q9Y4K0).
T2 sequence (Q9Y4K0 whole entry): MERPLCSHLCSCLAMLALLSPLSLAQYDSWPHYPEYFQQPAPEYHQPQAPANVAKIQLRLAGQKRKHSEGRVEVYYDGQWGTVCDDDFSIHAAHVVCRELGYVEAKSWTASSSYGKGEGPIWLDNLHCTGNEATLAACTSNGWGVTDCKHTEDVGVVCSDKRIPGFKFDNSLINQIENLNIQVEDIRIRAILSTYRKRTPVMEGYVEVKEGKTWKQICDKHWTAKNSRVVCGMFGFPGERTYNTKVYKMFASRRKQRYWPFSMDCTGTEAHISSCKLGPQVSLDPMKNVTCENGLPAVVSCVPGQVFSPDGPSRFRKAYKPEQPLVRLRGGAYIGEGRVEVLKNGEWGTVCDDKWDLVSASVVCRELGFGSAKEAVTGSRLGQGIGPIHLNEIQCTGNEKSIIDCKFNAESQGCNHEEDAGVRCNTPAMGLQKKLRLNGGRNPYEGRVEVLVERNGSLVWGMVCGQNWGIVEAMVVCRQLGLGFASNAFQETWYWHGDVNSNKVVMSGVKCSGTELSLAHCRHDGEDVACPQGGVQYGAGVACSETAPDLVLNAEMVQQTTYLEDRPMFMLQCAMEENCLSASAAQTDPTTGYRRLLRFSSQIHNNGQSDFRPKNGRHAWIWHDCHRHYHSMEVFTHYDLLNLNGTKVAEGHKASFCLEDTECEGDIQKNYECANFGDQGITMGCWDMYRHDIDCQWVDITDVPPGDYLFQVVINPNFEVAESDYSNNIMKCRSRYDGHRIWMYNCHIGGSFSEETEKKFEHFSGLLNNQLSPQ
Nature of the series: Inhibition of recombinant human C-terminal His-tagged […] (1-774 residues) expressed in mouse myeloma cells using putrescine as substrate preincubated with enzyme for 30 mins followed by substrate addition and measured every 2.5 mins for 30 mins by Amplex-Red oxidation assay. Summed up:
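LOXL2 enzyme preincubated with compound for 30 min at 37 °C, then Amplex Red (120 µM) / HRP (1.5 U/mL) mix containing 5 mM putrescine added. Buffer: 1.2 M urea, 50 mM sodium borate, pH 8.2. H2O2 fluorescence (ex 565/em 590) read every 2.5 min for 30 min at 37 °C; BAPN 100 µM as positive control; n≥2.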

Series [2] can be described thus: Substrate activity at AOC4 in dog serum assessed as compound oxidation by measuring oxidative turnover at 30 uM measured for 40 mins by horseradish peroxidase-coupled amplex red reagent-based fluorometric assay relative to DMSO. In kind it is ADME, cell-free, Canis lupus familiaris. Summed up: as §1
The next series has as its target T3, Protein-lysine 6-oxidase (Bos taurus, UniProt P33072).
T3 sequence (P33072 whole entry): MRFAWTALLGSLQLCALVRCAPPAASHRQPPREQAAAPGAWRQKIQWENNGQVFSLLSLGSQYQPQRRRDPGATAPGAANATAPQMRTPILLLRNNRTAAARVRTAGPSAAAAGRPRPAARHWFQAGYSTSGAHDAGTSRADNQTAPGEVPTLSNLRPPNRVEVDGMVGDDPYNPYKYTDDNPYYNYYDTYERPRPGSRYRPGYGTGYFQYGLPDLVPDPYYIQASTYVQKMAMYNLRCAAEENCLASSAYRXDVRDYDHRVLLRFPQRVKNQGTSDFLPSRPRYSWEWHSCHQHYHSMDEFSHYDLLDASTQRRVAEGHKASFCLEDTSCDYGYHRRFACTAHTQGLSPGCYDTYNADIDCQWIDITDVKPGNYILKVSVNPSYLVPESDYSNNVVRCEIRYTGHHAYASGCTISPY
Nature of the series: Inhibition of LOX in bovine aorta using putrescine as substrate preincubated with enzyme for 30 mins followed by substrate addition and measured every 2.5 mins for 30 mins by Amplex-Red oxidation assay. In kind it is tissue-based. Summed up:
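LOX extracted from calf aorta after PBS washing with 4 M urea/50 mM borate pH 8.2, concentrated on 10 kDa filters into 1.2 M urea/borate with protease inhibitors. Preincubated 30 min at 37 °C with compound, then Amplex Red/HRP with 10 mM putrescine; fluorescence read every 2.5 min for 30 min.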

Where only a bound is given, the exact number is not on record here.

On to `CCOC(=O)c1ccc2c(c1)c(-c1cccc(S(=O)(=O)N(C)C)c1)c(C)n2C/C(F)=C/CN.Cl`, for which the “fold change (FC)” value is 2.4 in series [1] and 1 in series [2]. For the same molecule, the IC50 on Lysyl oxidase homolog 2 (read-out: pIC50 (converted)) was 79.4 nM; at Protein-lysine 6-oxidase (read-out: pIC50 (converted)), 6310 nM.
For the molecule `Cc1c(-c2cccc(S(=O)(=O)N(C)C)c2)c2cc(C(=O)O)ccc2n1C/C(F)=C/CN.Cl`, the “fold change (FC)” value in series [1] and in series [2] was 1 in each case. Further, the IC50 at Lysyl oxidase homolog 2 (read-out: IC50) amounted to 5 nM; at Protein-lysine 6-oxidase (read-out: IC50), 1780 nM.
Consider `Cc1c(-c2cccc(S(=O)(=O)N(C)C)c2)c2ccccc2n1C/C(F)=C/CN.Cl`, for which the “fold change (FC)” value in series [1] is 1.4; in series [2], greater than 4. For the same molecule, the IC50 at Lysyl oxidase homolog 2 (read-out: pIC50 (converted)) is 100 nM; on Protein-lysine 6-oxidase (read-out: pIC50 (converted)), 2000 nM.
